Laboratory results from article PMC3082041 (Cancer Chemotherapy and Pharmacology, 2010).
Where two headings read alike, the source gives them in different places.

What was measured:
[1] = Urinary excretion of TSU-68; type: in vivo, human (Japanese patients); conditions: any dose level
Outline: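 Dosing was once daily on days 1 and 29 and bid on days 2–28. Drug measured by validated HPLC-UV (LLOQ 0.1 μg/mL). Excretion expressed as percentage of dose.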

[2] = tested on: plasma VEGF, E-selectin, tPA, VCAM-1, PAI-1, urine VEGF; assay: Angiogenesis-related biomarkers in plasma and urine; type: in vivo, human (Japanese patients); conditions: 14 patients
[3] = tested on: Caucasian patients; conditions: cited from earlier work
[4] = tested on: tumor xenograft explants; conditions: athymic mice, many types of tumor; cited from earlier work
[5] = tested on: liver cytochrome P450, CYP1A1/2; conditions: non-clinical studies; cited from earlier work
[6] = tested on: patients with advanced solid tumors; assay: Phase I dose escalation, drug-related adverse events; type: in vivo, human (Japanese patients)
Outline: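 Open, non-randomised escalation in three-patient cohorts at 200, 400, 800 and 1,200 mg/m2 oral bid. Tablets taken >2 h after breakfast and supper for 28 consecutive days, with a single dose on day 1. Toxicity graded weekly by NCI-CTC v2.0. DLT: grade 3/4 non-haematologic or grade 4 haematologic toxicity. MTD: DLT in >33% within 4 weeks.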

[7] = tested on: advanced solid tumors; assay: Antitumor effect; type: in vivo, human (Japanese patients)
Outline: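 Tumours measured before treatment and at 4 weeks, scored by Japan Society for Cancer Therapy (WHO-based) criteria. PR: ≥50% shrinkage held ≥4 weeks. NC: <50% shrinkage or ≤25% enlargement held ≥4 weeks. PD: ≥25% enlargement or new lesions. Tumour-type-related markers measured before therapy. Patients with progression were taken off study.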

[8] = published clinical result; cited from earlier work
[9] = 200 mg/m^2 bid (N = 3), G1, 28-days administration
[10] = 400 mg/m^2 bid (N = 3), G1, 28-days administration
[11] = 400 mg/m^2 bid (N = 3), G2, 28-days administration
[12] = 800 mg/m^2 bid (N = 6), G1, 28-days administration
[13] = 800 mg/m^2 bid (N = 6), G2, 28-days administration
[14] = 800 mg/m^2 bid (N = 6), G3, 28-days administration
[15] = 1,200 mg/m^2 bid (N = 3), G1, 28-days administration
[16] = 1,200 mg/m^2 bid (N = 3), G2, 28-days administration
[17] = Total, all dose levels (N = 15), 28-days administration

Cc1[nH]c(/C=C2\C(=O)Nc3ccccc32)c(C)c1CCC(=O)O [TSU-68, (Z)-3-[2,4-dimethyl-5-(2-oxo-1,2-dihydro-indol-3-ylidenemethyl)-1H-pyrrol-3-yl]-propionic acid]
Urinary excretion of TSU-68 [1]: below 1 % of dose
change of plasma VEGF, E-selectin, tPA and VCAM-1 [2]: not changed substantially
PAI-1, increase over the baseline ([2]; average): more than 20%
urine VEGF, increase over the baseline ([2]; average): more than 20%
PAI-1, average after treatment ([2]; baseline 24.3 ± 6.7 ng/ml): 29.5 ± 11.3 ng/mL
urine VEGF, average after treatment ([2]; baseline 96.6 ± 62.4 pg/ml): 132.1 ± 93.6 pg/mL
AUC ([3]; day 1, Caucasian patients): 70000 ng·h/mL
AUC ([3]; day 28, Caucasian patients): 32000 ng·h/mL
antitumor activity against tumor xenograft explants [4]: significant antitumor activity
induction of liver cytochrome P450, CYP1A1/2 [5]: causes induction of liver cytochrome P450, CYP1A1/2
Alanine aminotransferase increased, number of patients [6, 9]: 1
Alkaline phosphatase increased, number of patients [6, 9]: 1
Diarrhea, number of patients [6, 9]: 3
Face edema, number of patients [6, 9]: 1
Fatigue, number of patients [6, 9]: 1
Nausea, number of patients [6, 9]: 1
Upper abdominal pain, number of patients [6, 9]: 1
Urine discoloration, number of patients [6, 9]: 3
Chest pain, number of patients ([6]; 200 mg/m^2 bid (N = 3), G2, 28-days administration): 1
Alkaline phosphatase increased, number of patients [6, 10]: 1
Chest pain, number of patients [6, 10]: 1
Diarrhea, number of patients [6, 10]: 1
Face edema, number of patients [6, 10]: 1
Fatigue, number of patients [6, 10]: 1
Feces discolored, number of patients [6, 10]: 1
Urine discoloration, number of patients [6, 10]: 3
Albumin decreased, number of patients [6, 11]: 1
Upper abdominal pain, number of patients [6, 11]: 1
Abdominal pain, number of patients [6, 12]: 2
Alanine aminotransferase increased, number of patients [6, 12]: 2
Albumin decreased, number of patients [6, 12]: 4
Alkaline phosphatase increased, number of patients [6, 12]: 3
Anorexia, number of patients [6, 12]: 3
Diarrhea, number of patients [6, 12]: 2
Face edema, number of patients [6, 12]: 1
Fatigue, number of patients [6, 12]: 3
Feces discolored, number of patients [6, 12]: 6
Nausea, number of patients [6, 12]: 2
Total protein decreased, number of patients [6, 12]: 3
Urine discoloration, number of patients [6, 12]: 6
Vomiting, number of patients [6, 12]: 2
Abdominal pain, number of patients [6, 13]: 1
Anorexia, number of patients [6, 13]: 1
Diarrhea, number of patients [6, 13]: 2
Fatigue, number of patients [6, 13]: 1
Anemia, number of patients [6, 14]: 1
Arrhythmia, number of patients [6, 14]: 1
Thrombocytopenia, number of patients [6, 14]: 1
Abdominal pain, number of patients [6, 15]: 1
Alkaline phosphatase increased, number of patients [6, 15]: 1
Anorexia, number of patients [6, 15]: 2
Chest pain, number of patients [6, 15]: 1
Diarrhea, number of patients [6, 15]: 1
Face edema, number of patients [6, 15]: 2
Fatigue, number of patients [6, 15]: 2
Feces discolored, number of patients [6, 15]: 3
Upper abdominal pain, number of patients [6, 15]: 2
Urine discoloration, number of patients [6, 15]: 3
Abdominal pain, number of patients [6, 16]: 1
Albumin decreased, number of patients [6, 16]: 1
Anorexia, number of patients [6, 16]: 1
Diarrhea, number of patients [6, 16]: 1
Fatigue, number of patients [6, 16]: 1
Nausea, number of patients [6, 16]: 1
Vomiting, number of patients [6, 16]: 1
Abdominal pain, number of patients ([6]; Total (N = 5), after 28 days): 1
Abdominal pain, patients (%) ([6]; Total (N = 5), after 28 days): (20) %
Alanine aminotransferase increased, number of patients ([6]; Total (N = 5), after 28 days): 3
Alkaline phosphatase increased, number of patients ([6]; Total (N = 5), after 28 days): 2
Anorexia, number of patients ([6]; Total (N = 5), after 28 days): 1
Anorexia, patients (%) ([6]; Total (N = 5), after 28 days): (20) %
Arrhythmia, number of patients ([6]; Total (N = 5), after 28 days): 1
Arrhythmia, patients (%) ([6]; Total (N = 5), after 28 days): (20) %
Chest pain, number of patients ([6]; Total (N = 5), after 28 days): 2
Diarrhea, number of patients ([6]; Total (N = 5), after 28 days): 3
Face edema, number of patients ([6]; Total (N = 5), after 28 days): 3
Fatigue, number of patients ([6]; Total (N = 5), after 28 days): 4
Fatigue, patients (%) ([6]; Total (N = 5), after 28 days): (80) %
Feces discolored, number of patients ([6]; Total (N = 5), after 28 days): 4
Feces discolored, patients (%) ([6]; Total (N = 5), after 28 days): (80) %
Nausea, number of patients ([6]; Total (N = 5), after 28 days): 1
Nausea, patients (%) ([6]; Total (N = 5), after 28 days): (20) %
Urine discoloration, number of patients ([6]; Total (N = 5), after 28 days): 5
Urine discoloration, patients (%) ([6]; Total (N = 5), after 28 days): (100) %
Vomiting, number of patients ([6]; Total (N = 5), after 28 days): 1
Vomiting, patients (%) ([6]; Total (N = 5), after 28 days): (20) %
Abdominal pain, number of patients [6, 17]: 5
Abdominal pain, patients (%) [6, 17]: (33) %
Alanine aminotransferase increased, number of patients [6, 17]: 3
Alanine aminotransferase increased, patients (%) [6, 17]: (20) %
Albumin decreased, number of patients [6, 17]: 6
Alkaline phosphatase increased, number of patients [6, 17]: 6
Anemia, number of patients [6, 17]: 1
Arrhythmia, number of patients [6, 17]: 1
Chest pain, number of patients [6, 17]: 3
Chest pain, patients (%) [6, 17]: (20) %
Face edema, number of patients [6, 17]: 5
Face edema, patients (%) [6, 17]: (33) %
Fatigue, number of patients [6, 17]: 9
Nausea, number of patients [6, 17]: 4
Thrombocytopenia, number of patients [6, 17]: 1
Total protein decreased, number of patients [6, 17]: 3
Total protein decreased, patients (%) [6, 17]: (20) %
Upper abdominal pain, number of patients [6, 17]: 4
Urine discoloration, number of patients [6, 17]: 15
Urine discoloration, patients (%) [6, 17]: (100) %
Vomiting, number of patients [6, 17]: 3
Vomiting, patients (%) [6, 17]: (20) %
recommended dose for further studies ([6]; continuous oral bid between meals): less than 800 mg/m^2 bid
tolerable dose for continuing treatment ([6]; oral bid between meals): ≤ 800 mg/m^2 bid
acceptable dosage level in daily administration ([6]; oral, between meals, estimated): 800 mg/m^2 bid
partial or complete responses ([7]; 15 patients, 200-1,200 mg/m^2 bid): No partial or complete responses were seen
patients with stable disease ([7]; non-small cell lung cancer 2, thymoma 1, peritoneal sarcoma 1): Four
AUC on day 56 compared with day 28 [8]: similar
